Data reported in ChEMBL document CHEMBL4732262, “Identification of two novel thiophene analogues as inducers of autophagy mediated cell death in breast cancer cells” (Bioorg Med Chem, 2021).
Calls of active or inactive are those of the source. The rule behind the calls is not given here.

How the values were obtained:
[1] = tested on: MCF7; experiment: Induction of apoptosis in human MCF7 cells assessed as late apoptotic cells at 2.5 uM after 24 hrs by annexin V-FITC/Propidium iodide staining based flow cytometric analysis (reference value: 0.2%); type: functional
[2] = tested on: MCF7; experiment: Induction of apoptosis in human MCF7cells assessed as reduction in size of cells at 2.5 uM by phase contrast microscopic method; type: functional, cell-based; details: time 6-24 hrs, TDE = time-dependent effect
Method in brief: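 ~5 × 10^4 cells in 6-well plates, either DMSO control or 2.5 µM. Morphology imaged at 0, 6, 12 and 24 h.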

[3] = tested on: MCF7; experiment: Induction of apoptosis in human MCF7 cells assessed as increase in cell death at 2.5 uM after 24 hrs by EtBr/AO staining based fluorescence microscopic method; type: functional
Method in brief: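 ~5 × 10^4 MCF7 cells on coverslips given 2.5 µM for 24 h, then PBS-washed and stained with 1:1 ethidium bromide/acridine orange (0.4 mg/ml each). Viewed by fluorescence microscopy, excitation 480 nm with a 515–530 nm barrier filter. Apoptotic, necrotic and viable cells scored from 200 cells per sample.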

[4] = tested on: MCF7; experiment: Induction of apoptosis in human MCF7 cells at 2.5 uM after 24 hrs by annexin V-FITC/Propidium iodide staining based flow cytometric analysis relative to tanshinone-1; type: functional
[5] = tested on: MDA-MB-231; experiment: Induction of apoptosis in human MDA-MB-231 cells assessed as increase in cleaved PARP level at 2.5 uM after r24 hrs by Western blot analysis; type: functional, cell-based; details: time 24.0 hrs
Method in brief: (§1)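 MCF7 or MDA-MB-231 cells given 2.5 µM or DMSO for 24 h, then lysed in RIPA buffer. Immunoblots probed overnight at 4 °C, followed by infrared-labelled secondary antibody for 1 h at 37 °C. Bands imaged and quantified densitometrically, with GAPDH as loading control. Representative of two independent experiments.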

[6] = tested on: MCF7; experiment: Induction of apoptosis in human MCF7 cells assessed as change in Bax protein expression at 2.5 uM after 24 hrs by Western blot analysis; type: functional, cell-based; method in brief: as §1
[7] = tested on: MCF7; experiment: Induction of autophagy in human MCF7 cells assessed as increase in p62 degradation at 2.5 uM after 24 hrs by Western blot analysis; type: functional, cell-based
Method in brief: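 MCF7 cells (~5 × 10^6) left untreated (DMSO control) or exposed to 2.5 µM compound for 24 h. Lysed in RIPA buffer, probed overnight at 4 °C, then given infrared-tagged secondary antibodies for 1 h at 37 °C and imaged by infrared scanning. LC3-II/I ratio and p62 taken by densitometry with GAPDH as loading control. Two independent experiments.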

[8] = tested on: MCF7; experiment: Induction of autophagy in human MCF7 cells assessed as increase in ATG16L1 mRNA expression at 2.5 uM after 24 hrs by RT-PCR analysis; type: functional, cell-based
Method in brief: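 MCF7 cells given 2.5 µM or DMSO for 24 h. Total RNA extracted with TRIzol and reverse-transcribed, then SYBR Green qPCR across 34 autophagy-regulatory genes (95 °C 10 min; 40 cycles of 95 °C 15 s and 60 °C 1 min). Relative expression by 2^-ΔΔCt against housekeeping genes and DMSO control, shown as log2. Two independent experiments.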

[9] = tested on: MCF7; experiment: Induction of autophagy in human MCF7 cells assessed as increase in UVRAG mRNA expression at 2.5 uM after 24 hrs by RT-PCR analysis; type: functional, cell-based
Method in brief: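 Total RNA was taken with TRIzol from MCF7 cells treated 24 h with 2.5 µM compound or DMSO, then reverse transcribed. SYBR Green qPCR ran 40 cycles of 95 °C 15 s / 60 °C 1 min. Relative expression was calculated by 2^-ΔΔCt against DMSO-treated cells, normalized to housekeeping genes (GAPDH, B2M and others). Samples run in duplicate, two independent experiments, values averaged.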

[10] = tested on: MCF7; experiment: Induction of autophagy in human MCF7 cells assessed as increase in GADD34 mRNA expression at 2.5 uM after 24 hrs by RT-PCR analysis; type: functional, cell-based
[11] = tested on: MCF7; experiment: Induction of autophagy in human MCF7 cells assessed as increase in PPP1R15A mRNA expression at 2.5 uM after 24 hrs by PCR microarray analysis; type: functional, cell-based
Method in brief: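 MCF7 cells (~10 × 10^6) were treated with 2.5 µM compound or DMSO for 24 h. Total RNA was converted to cDNA and run on an Unfolded Protein Response RT2 Profiler PCR array. Log2 fold change was computed by 2^-ΔΔCt against control cells, normalized to the mean of ACTB, B2M, GAPDH, HPRT1 and RPLPO.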

[12] = tested on: MCF7; experiment: Induction of autophagy in human MCF7 cells assessed as increase in IRE1 mRNA expression at 2.5 uM after 24 hrs by PCR microarray analysis; type: functional, cell-based
Method in brief: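 MCF7 cells given 2.5 µM or DMSO for 24 h. cDNA run on an Unfolded Protein Response RT2 Profiler PCR array. Changes computed by 2^-ΔΔCt (log2) against control, normalised to the mean of ACTB, B2M, GAPDH, HPRT1 and RPLPO.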

[13] = tested on: MCF7; experiment: Induction of autophagy in human MCF7 cells assessed as increase in ATF4 protein expression at 2.5 uM after 24 hrs by Western blot analysis; type: functional, cell-based; method in brief: as §1
[14] = tested on: MCF7; experiment: Induction of autophagy in human MCF7 cells assessed as increase in CHOP protein expression at 2.5 uM after 24 hrs by Western blot analysis; type: functional, cell-based; method in brief: as §1
[15] = tested on: MCF7; experiment: Induction of autophagy in human MCF7 cells assessed as increase in p62 degradation level after 24 hrs by Western blot analysis; type: functional, cell-based; details: dose 1.25-5 µM
Method in brief: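 Dose series in MCF7 cells (~5 × 10^6): 0, 1.25, 2.5 and 5 µM compound for 24 h, DMSO control. Lysates immunoblotted for p62 and LC3, GAPDH loading control, with infrared densitometry. At least two independent experiments.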

[16] = tested on: MCF7; experiment: Induction of autophagy in human MCF7 cells assessed as increase in LC3-2 conversion level at 2.5 uM after 24 hrs in presence of chloroquine by Western blot analysis; type: functional, cell-based
Method in brief: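 MCF7 cells given 2.5 µM alone or combined with 50 µM chloroquine for 24 h. Western blot for cleaved PARP, p62 and LC3, with GAPDH as loading control. LC3-II/I ratio by densitometry. At least two independent experiments.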

[17] = tested on: MDA-MB-231; experiment: Cytotoxicity against human MDA-MB-231 cells assessed as reduction in cell viability at 25 to 100 uM after 24 hrs in presence of chloroquine by MTT assay; type: functional, cell-based; details: dose 25-100 µM
Method in brief: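 ~0.5 × 10^5 cells per well in six-well plates given 2.5 µM test agent together with chloroquine at 25, 50 or 100 µM, 24 h at 37 °C in humidified CO2. Viability read by MTT. Duplicate assays from two independent experiments, shown with SD.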

[18] = tested on: MCF7; experiment: Induction of autophagy in human MCF7 cells assessed as LC3-2 to LC3-1 protein ratio at 2.5 uM after 24 hrs by Western blot analysis (reference value: 0.22 to 0.8); type: functional
[19] = tested on: MCF7 (Homo sapiens); experiment: Induction of apoptosis in human MCF7 cells assessed as increase in cell death at 2.5 uM after 24 hrs by EtBr/AO staining based fluorescence microscopic method

In the case of `O=C1C(=O)c2ccsc2-c2ccccc21`, the Activity [1] is reported as 19.1%, the Activity [2] is reported as “Tde” and the Activity [3] is reported as “Active”. For the same compound, the “fold change (FC)” value [4] was “>=2”, the Activity [5] was “Active” and the Activity [6] was “inactive”. For the same compound, the Activity [7] was “Active”, the Activity [8] was “Active” and the Activity [9] was “Active”. For the same compound, the Activity [10] was “Active”, the Activity [11] was “Active” and the Activity [12] was “Active”. The Activity [13] was “Active”, the Activity [14] was “Active” and the Activity [15] was “Dose-dependent effect”. The Activity [16] was “inactive”, the Activity [17] was “inactive” and the Ratio [18] was 16.3. The Activity [19] was “Active”.

For `O=C1C(=O)c2sccc2-c2ccccc21`, the Activity [1] was 23.5%, the Activity [2] was “Tde” and the Activity [3] was “Active”. For the same compound, the “fold change (FC)” value [4] was “>=2”, the Activity [5] was “Active” and the Activity [6] was “inactive”. For the same compound, the Activity [7] was “Active”, the Activity [8] was “Active” and the Activity [9] was “Active”. The Activity [10] was “Active”, the Activity [11] was “Active” and the Activity [12] was “Active”. The Activity [13] was “Active”, the Activity [14] was “Active” and the Activity [15] was “Dose-dependent effect”. The Activity [16] was “inactive”, the Activity [17] was “inactive” and the Ratio [18] was 7.14. For the same compound, the Activity [19] was “Active”.
